This is a sample that favours compounds with a hit; in the whole collection about 3.9% have one here.
CRFR2-BP ag: agonists of CRF-BP/CRF-R2 complex, primary screen, cell-based, HEK293, calcium dye fluorescence, uHTS; CRF-binding protein / CRF receptor 2 complex (human); calcium dye fluorescence (FLIPR); percent of saturating CRF peptide response; activation, % at 13.2 µM; 350,000 compounds, 0.46% hits; AID 588473, 2011;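 active = activation of at least 50%, plus an integration ratio under a set limit after plate pattern correction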;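 note: plate controls were neutral control wells without compound for no effect and CRF at EC100 for full effect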
TAAR1 antag: human TAAR1 antagonists, primary screen, Fluo-8 calcium fluorescence, CHO RD-HGA16 cells; Trace amine-associated receptor 1 (Homo sapiens), Q96RJ0; AID 624466, 2012; antagonist; inhibition, % at 3 µM; 360,000 compounds, 1.5% hits;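 active = inhibition above a per-plate cutoff, the mean inhibition of test compounds on that plate plus 3 SD, cut at about 49% in these data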;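 note: 0% = DMSO plus EC80 beta-PEA response and 100% = DMSO alone without agonist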
Target sequence (Q96RJ0 whole entry, looked up): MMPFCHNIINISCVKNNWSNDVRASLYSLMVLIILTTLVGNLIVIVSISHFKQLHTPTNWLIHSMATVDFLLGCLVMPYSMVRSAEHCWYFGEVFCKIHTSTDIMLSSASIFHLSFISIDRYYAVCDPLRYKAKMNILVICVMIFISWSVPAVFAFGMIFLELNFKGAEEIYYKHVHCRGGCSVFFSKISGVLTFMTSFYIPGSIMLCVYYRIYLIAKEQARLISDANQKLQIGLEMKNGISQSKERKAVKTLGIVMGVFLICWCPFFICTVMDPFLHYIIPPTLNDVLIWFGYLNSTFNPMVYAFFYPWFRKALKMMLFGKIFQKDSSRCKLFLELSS
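Test system – hTAAR1-expressing CHO RD-HGA16 cells, Gα16-coupled · Also added – β-PEA at EC80 concentration, post-compound challenge · Compound – 3 µM, single point · Incubation – dye loading 75 min at 37 °C, then 30 min room temperature · Measured by – Fluo-8 intracellular calcium dye fluorescence, real-time kinetic reads · Benchmarks – vehicle and agonist controls · Replicates – singlicate, one well per test compound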
ANO1 block: TMEM16A chloride channel inhibitors, primary screen, cell-based, HTS; HEK293 TMEM16A/YFP iodide influx fluorescence, ionomycin; normalized B-score (activity score, 25-100; higher = stronger inhibition) at 10 µM; 310,000 compounds, 1.2% hits; AID 588511, 2011;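 active = ratio plate-corrected score three or more library SD toward inhibition, starting fluorescence score within five deviations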;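 note: score derived from kinetic fluorescence span divided by baseline fluorescence per well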
TMEM16A act: TMEM16A chloride channel activators or potentiators, primary screen, cell-based, HTS; 340,000 compounds, 0.3% hits; AID 623877, 2012; Anoctamin-1 (Mus musculus), Q8BHY3; B-score at 10 µM; HEK293 TMEM16A/YFP-H148Q/I152L, iodide quench fluorescence; stronger effect = lower value;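 active = fluorescence-ratio B-score plate-corrected deviation score at least 3 library SD below zero, with starting fluorescence score within 5 deviations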;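 note: channel opened by trigger with iodide after compound preincubation; score built on the fluorescence ratio of max minus min over baseline; more negative score means more quench and so TMEM16A activation or potentiation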
CRFR2-BP antag: antagonists of CRF-BP/CRF-R2 complex, primary screen, cell-based, HEK293, calcium dye fluorescence, uHTS; 350,000 compounds, 0.59% hits; inhibition, % at 11.8 µM; CRF-induced calcium fluorescence;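 active = inhibition of the ligand-induced calcium signal above about 50% at the single tested concentration, limit read from the data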
TAAR1 ag: human TAAR1 agonists, primary screen, Fluo-8 calcium fluorescence, CHO RD-HGA16 cells; Trace amine-associated receptor 1 (Homo sapiens), Q96RJ0; vehicle wells 0%, saturating PEA agonist 100%; activation, % at 3 µM; 360,000 compounds, 0.99% hits;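 active = activation above the mean activation of all test compounds in the run plus 3 SD, cut at about 38% in these data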
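Repeats: no replicates (n 1) | Material: CHO-derived RD-HGA16 cells with stable Gα16 and human TAAR1 | Technique: Kinetic Fluo-8 calcium fluorescence | Schedule: 17-24 h seeding, 75 min 37 °C dye, 30 min RT | Evaluation: % activation from peak over basal fluorescence ratio, DMSO-to-PEA scaled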
TAAR1 ag confirm: human TAAR1 agonists, retest of hits, confirmation, Fluo-8 calcium fluorescence, CHO RD-HGA16 cells; scaled: DMSO 0%, maximal phenethylamine 100%; activation, % at 3 µM; 2,400 compounds, 82% hits; shares compounds with TAAR1 ag;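 active = activation above a cutoff set at the run's mean compound activation plus 3 SD, cut at about 39% in these data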
Ga16 ag counter: nonselective calcium mobilization agonists, CHO-Ga16 cells, counter-screen for hTAAR1 agonist project, cell-based, fluorescence, CHO-Ga16 parental line | Fluo-8 calcium fluorescence; normalized to maximal ATP response, DMSO zero | activation, % at 3 µM | shares compounds with TAAR1 ag | 2,400 compounds, 50% hits | AID 651787, 2012;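 active = activation above the run cutoff, the mean activation over all tested wells plus 3 SD, cut at about 12% in these data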;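 note: 0% = DMSO wells and 100% = maximal ATP response on the peak over basal ratio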
TAAR1 desensitize: TAAR1 desensitization by agonist hits, confirmation, counter-screen for TAAR1 agonist project, cell-based, fluorescence, tachyphylaxis; shares compounds with TAAR1 ag; CHO RD-HGA16 hTAAR1, Fluo-8 calcium, beta-PEA response inhibition; inhibition, % at 3 µM; 2,400 compounds, 46% hits; AID 651951, 2012;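 active = inhibition above the run cutoff, the mean inhibition of all test compounds plus 3 SD, cut at about 49% in these data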;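 note: beta-PEA stimulus applied at its EC80; loss of beta-PEA calcium signal after compound pretreatment read as receptor desensitization; 0% = DMSO with beta-PEA at EC80 and 100% = DMSO alone without agonist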
Ga16 antag count: inhibition of ATP-evoked calcium response in CHO-Ga16 cells, counter-screen for TAAR1 agonist project, cell-based, fluorescence. shares compounds with TAAR1 ag. CHO-Ga16 ATP-induced calcium, Fluo-8 fluorescence. inhibition, % at 3 µM. 2,400 compounds, 39% hits. AID 651952, 2012;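 active = inhibition above the plate's mean compound inhibition plus 3 SD, computed per plate, cut at about 22% in these data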;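 note: 0% = EC80 ATP with DMSO and 100% = DMSO wells without ATP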
Numbers without * were called inactive; i = inactive; / = not tested or not shown.

SMILES	CRFR2-BP ag	TAAR1 antag	ANO1 block	TMEM16A act	CRFR2-BP antag	TAAR1 ag	TAAR1 ag confirm	Ga16 ag counter	TAAR1 desensitize	Ga16 antag count
O=S(=O)(NCCc1csc(-c2ccccc2)n1)c1ccc2c(c1)OCCO2	1	34	i	i	-2	94*	62*	43*	32	24*
CCN1CN(CCc2ccccc2)CNC1=S	-1	/	i	i	-5	/	/	3	/	8
O=C(c1ccc2ccccc2c1)C1CCCN(C(=O)c2cccnc2)C1 (stereo unspecified)	0	11	i	i	1	1	/	/	/	/
C=CCC[C@H](Cc1ccc(F)cc1)C(=O)OC[C@H](Cc1c[nH]c2ccccc12)NC(=O)[C@@H](CC=C)CC(=O)NCCO	60*	74*	/	i	-22	65*	37	25*	69*	53*
CC(=O)c1ccc(N2CCN(C(=O)c3cc(-c4ccncc4)nc4ccc(Cl)cc34)CC2)cc1	8	48	i	i	-40	11	/	/	/	/
CCOC(=O)c1c(C)[nH]c(C)c1S(=O)(=O)NCCc1sccc1C	-1	24	i	i	2	54*	27	1	42	8
O=C(Nc1ccccc1)Nc1nnc([C@H]2C[C@H](O)[C@@H](CO)O2)s1	/	1	/	/	/	44*	57*	1	43	11
COc1ccc(-n2nnnc2SCC(=O)Nc2nnc(C)s2)cc1	0	13	i	i	-12	10	/	/	/	/
O=C(COC(=O)c1ccccc1F)NCc1ccc2c(c1)OCO2	1	-2	/	i	-3	-2	/	/	/	/
C(=NNc1nnn(Cc2ccccc2)n1)c1ccccc1	2	22	/	/	-7	54*	8	2	4	6
O=C(NC(Cc1ccc(F)cc1)C(=O)O)c1ccccc1 (stereo unspecified)	-1	-14	i	i	15	13	/	/	/	/
COc1cccc(OC)c1C(=O)NCCc1ccccc1	-1	8	i	i	3	81*	80*	0	63*	6
O=C(c1cnn2c(C(F)(F)F)cc(-c3ccccc3)nc12)N1CCCCC1c1cccnc1 (stereo unspecified)	-5	-8	i	i	0	5	/	/	/	/
O=C(Nc1ccccc1)OCCCCOC(=O)Nc1ccccc1	-2	35	/	i	7	54*	15	14*	12	10
COc1cccc(-c2nc(CS(=O)CC(=O)NCCc3ccccc3)c(C)o2)c1 (stereo unspecified)	0	-12	i	i	-10	49*	52*	0	12	0
CC(C)Oc1ccc(S(=O)(=O)N2CCOCC2)cc1NC(=O)CC1CC2CCC1C2 (stereo unspecified)	-2	-16	/	/	7	-1	/	/	/	/
O=C(O)CCC(=O)NCC1OCCc2ccccc21 (stereo unspecified)	0	7	i	i	23	54*	16	2	13	8
C[C@@H]1CN([C@@H](C)CO)C(=O)CCCn2nncc2CO[C@H]1CN(C)S(=O)(=O)c1cccc(F)c1	4	-10	/	/	6	3	/	/	/	/
O=C(COC(=O)c1ccc(Br)o1)NCCNC(=O)COC(=O)c1ccc(Br)o1	-2	-13	i	i	0	6	/	/	/	/
Cc1ccc(N2C(=O)c3cccc4c(N)ccc(c34)C2=O)c2cccnc12	201*	79*	i	i	-176	230*	105*	126*	61*	69*
COC(=O)C1=C(C(=O)OC)C(C(=O)OC)N2C=CC=CC2=C1C(=O)OC (stereo unspecified)	/	-4	/	/	/	0	/	/	/	/
OC(c1ccc(F)cc1)c1nc(-c2ccoc2)cs1 (stereo unspecified)	/	-20	/	/	/	0	/	/	/	/
COc1cccc(-c2c(C(=O)N/N=C(\C)c3ccncc3)nnn2-c2nonc2N)c1	0	-11	i	i	-22	14	/	/	/	/
Cc1ccsc1/C=N/NC(=O)Cn1cnc2ccccc21	-1	29	i	i	-8	56*	61*	2	45	12
COC(=O)c1cnc(Nc2nc(C(N)c3ccccc3Cl)cs2)nc1C(F)(F)F (stereo unspecified)	/	41	/	/	/	60*	68*	36*	29	28*
SMILES	CRFR2-BP ag	TAAR1 antag	ANO1 block	TMEM16A act	CRFR2-BP antag	TAAR1 ag	TAAR1 ag confirm	Ga16 ag counter	TAAR1 desensitize	Ga16 antag count
CCCOC(=O)c1ccc(Oc2c(-c3ccc(OCC)cc3O)n[nH]c2C)cc1	0	42	i	i	-9	14	/	/	/	/
CS(=O)(=O)N(CC(=O)NCc1ccncc1)c1ccc(F)c(Cl)c1	-3	17	i	i	-5	-1	/	/	/	/
CN(C)c1ccc(/C=C2\SC(=S)N(Nc3ncc(C(F)(F)F)cc3Cl)C2=O)cc1	159*	87*	i	i	-147	123*	76*	122*	77*	90*
COc1ccc2oc(C(=O)OCC(=O)NCc3ccccc3OC)c(C)c2c1	0	91*	i	i	-7	70*	23	5	52*	15
Cc1cc2c(cc1S(=O)(=O)CCC(=O)NCCc1ccccc1)OCC(=O)N2	0	52*	i	i	-27	89*	101*	0	75*	1
O=C1c2cccc3c(N4CCCCC4)ccc(c23)C(=O)N1c1ccccn1	16	6	i	i	-9	13	/	/	/	/
O=C(CC1C(=O)NCCN1CCCc1ccccc1)NCCc1ccccc1Cl (stereo unspecified)	0	49*	i	i	3	70*	86*	5	79*	9
Cc1noc(/C=C/c2cccs2)c1S(=O)(=O)N1CCC(C(=O)NCCCN2CCCC(C)C2)CC1 (stereo unspecified)	0	0	i	i	-13	0	/	/	/	/
